# In ChEMBL document CHEMBL3112586, “Synthesis of neolignans as microtubule stabilisers” (Bioorg Med Chem, 2014):
# Calls of active or inactive are those of the source. No cut-off for these calls is given here.
# Tests used:
# Mus musculus [1] = experiment: Toxicity in Swiss albino mouse assessed as change in albumin level at 50 mg/kg, po (reference value: 3.35 +/- 0.51 g/dL); format: organism-based; design: dose 50 mg/kg, route oral; settings: in vivo
# Mus musculus [2] = experiment: Toxicity in Swiss albino mouse assessed as change in WBC count at 5 mg/kg, po (reference value: 14.2 +/- 7.49 X 10^3/mm'3); format: organism-based; design: dose 5 mg/kg, route oral; settings: in vivo
# MCF7 [3] = experiment: Cytotoxicity against human MCF7 cells after 48 hrs by MTT assay; format: functional, cell-based; settings: MCF7, 48 h
# Procedure, shortened: (§1)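 Cells in DMEM, 10% FBS, 37 °C, 5% CO2, plated and incubated 24 h; compounds diluted in phenol-red-free DMEM with 0.5% FBS, vehicle control; after exposure, MTT (5 mg/mL stock) added 3 h, formazan dissolved in DMSO, absorbance 570 nm; IC50 derived; podophyllotoxin and tamoxifen positive controls.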
# MCF7 [4] = experiment: Cell cycle arrest in human MCF7 cells assessed as increase in sub-diploid population after 24 hrs by propidium iodide staining-based FACS analysis; format: functional
# Procedure, shortened: (§2)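 MCF-7 in DMEM, 10% FBS, 37 °C, 5% CO2; treated 24 h, harvested, washed cold PBS, resuspended 2 × 10⁶ cells/ml, fixed absolute ethanol, RNase A treated, propidium iodide (50 µg/mL) 30 min room temperature; DNA content by flow cytometry; phase distribution versus untreated control.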
# Mus musculus [5] = experiment: Toxicity in Swiss albino mouse assessed as relative heart weight at 5 to 1000 mg/kg, po relative to control; format: organism-based; design: dose 5-1000 mg/kg, route oral; settings: in vivo
# Procedure, shortened: (§3)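 One oral dose (5–1000 mg/kg; DMSO then 0.7% carboxymethyl cellulose vehicle; controls vehicle-only) was given to groups of 6 mice (3 male, 3 female). On day 7 the animals were sacrificed and necropsied for gross pathology. Absolute and relative weights of vital organs were recorded and compared with control.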
# Mus musculus [6] = experiment: Toxicity in Swiss albino mouse assessed as change in serum protein level at 300 mg/kg, po (reference value: 1.11 +/- 0.14 mg/ml); format: organism-based; design: dose 300 mg/kg, route oral; settings: in vivo
# MCF7 [7] = experiment: Cell cycle arrest in human MCF7 cells assessed as decrease in S phase at 5 to 30 uM after 24 hrs by propidium iodide staining-based FACS analysis relative to untreated control; format: functional; procedure, shortened: as §2
# Mus musculus [8] = experiment: Toxicity in Swiss albino mouse assessed as change in body weight at 300 mg/kg, po (reference value: 24.5 +/- 0.76 g); format: organism-based; design: dose 300 mg/kg, route oral; settings: in vivo
# Mus musculus [9] = experiment: Toxicity in Swiss albino mouse assessed as change in eosinophil count at 5 to 1000 mg/kg, po relative to control; format: organism-based; design: dose 5-1000 mg/kg, route oral; settings: in vivo
# Mus musculus [10] = experiment: Toxicity in Swiss albino mouse assessed as relative lungs weight at 5 to 1000 mg/kg, po relative to control; format: organism-based; design: dose 5-1000 mg/kg, route oral; settings: in vivo; procedure, shortened: as §3
# MCF7 [11] = experiment: Cytotoxicity against human MCF7 cells after 48 to 72 hrs by MTT assay; format: functional, cell-based; procedure, shortened: as §1
# Mus musculus [12] = experiment: Toxicity in Swiss albino mouse assessed as change in cholesterol level at 50 mg/kg, po (reference value: 81.64 +/- 4.26 mg/dL); format: organism-based; design: dose 50 mg/kg, route oral; settings: in vivo
# Mus musculus [13] = experiment: Toxicity in Swiss albino mouse assessed as absolute spleen weight at 5 to 1000 mg/kg, po relative to control; format: organism-based; design: dose 5-1000 mg/kg, route oral; settings: in vivo
# Mus musculus [14] = experiment: Toxicity in Swiss albino mouse assessed as relative brain weight at 5 to 1000 mg/kg, po relative to control; format: organism-based; design: dose 5-1000 mg/kg, route oral; settings: in vivo; procedure, shortened: as §3
# Mus musculus [15] = experiment: Toxicity in Swiss albino mouse assessed as absolute kidney weight at 5 to 1000 mg/kg, po relative to control; format: organism-based; design: dose 5-1000 mg/kg, route oral; settings: in vivo
# Mus musculus [16] = experiment: Toxicity in Swiss albino mouse assessed as change in lymphocyte count at 5 to 1000 mg/kg, po relative to control; format: organism-based; design: dose 5-1000 mg/kg, route oral; settings: in vivo
# Mus musculus [17] = experiment: Toxicity in Swiss albino mouse assessed as change in body weight at 50 mg/kg, po (reference value: 24.5 +/- 0.76 g); format: organism-based; design: dose 50 mg/kg, route oral; settings: in vivo
# Mus musculus [18] = experiment: Toxicity in Swiss albino mouse assessed as change in SGPT level at 300 mg/kg, po (reference value: 12.28 +/- 3.73 U/L); format: organism-based; design: dose 300 mg/kg, route oral; settings: in vivo
# MDA-MB-231 [19] = experiment: Cytotoxicity against human MDA-MB-231 cells after 48 hrs by MTT assay; format: functional, cell-based; settings: MDA-MB-231, 48 h; procedure, shortened: as §1
# Mus musculus [20] = experiment: Toxicity in Swiss albino mouse assessed as change in monocyte count at 5 to 1000 mg/kg, po relative to control; format: organism-based; design: dose 5-1000 mg/kg, route oral; settings: in vivo
# MCF7 [21] = experiment: Cytotoxicity against human MCF7 cells after 24 hrs by MTT assay; format: functional, cell-based; settings: MCF7, 24 h; procedure, shortened: as §1
# MDA-MB-231 [22] = experiment: Cytotoxicity against human MDA-MB-231 cells after 24 hrs by MTT assay; format: functional, cell-based; settings: MDA-MB-231, 24 h; procedure, shortened: as §1
# MCF7 [23] = experiment: Induction of microtubule polymerization in human MCF7 cells assessed as actin-tubulin cytoskeleton stabilization at 10 to 40 uM by confocal microscopy; format: cell-based
# Procedure, shortened: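 MCF-7 cells treated, immunostained for actin and tubulin, and examined by confocal microscopy; paclitaxel-treated cells as positive control.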
# Mus musculus [24] = experiment: Toxicity in Swiss albino mouse assessed as absolute lungs weight at 5 to 1000 mg/kg, po relative to control; format: organism-based; design: dose 5-1000 mg/kg, route oral; settings: in vivo
# MCF7 [25] = experiment: Cell cycle arrest in human MCF7 cells assessed as accumulation at G2 phase at 5 to 30 uM after 24 hrs by propidium iodide staining-based FACS analysis; format: functional; procedure, shortened: as §2
# Mus musculus [26] = experiment: Toxicity in Swiss albino mouse assessed as change in creatinine level at 1000 mg/kg, po (reference value: 0.63 +/- 0.18 mg/dL); format: organism-based; design: dose 1000 mg/kg, route oral; settings: in vivo
# Mus musculus [27] = experiment: Toxicity in Swiss albino mouse assessed as change in SGOT level at 300 mg/kg, po (reference value: 25.27 +/- 1.32 U/L); format: organism-based; design: dose 300 mg/kg, route oral; settings: in vivo
# Mus musculus [28] = experiment: Toxicity in Swiss albino mouse assessed as relative spleen weight at 5 to 1000 mg/kg, po relative to control; format: organism-based; design: dose 5-1000 mg/kg, route oral; settings: in vivo; procedure, shortened: as §3
# Mus musculus [29] = experiment: Toxicity in Swiss albino mouse assessed as change in SGOT level at 50 mg/kg, po (reference value: 25.27 +/- 1.32 U/L); format: organism-based; design: dose 50 mg/kg, route oral; settings: in vivo
# Mus musculus [30] = experiment: Toxicity in Swiss albino mouse assessed as change in albumin level at 5 mg/kg, po (reference value: 3.35 +/- 0.51 g/dL); format: organism-based; design: dose 5 mg/kg, route oral; settings: in vivo
# Mus musculus [31] = experiment: Toxicity in Swiss albino mouse assessed as change in RBC count at 1000 mg/kg, po (reference value: 5.43 +/- 0.27 million/mm'3); format: organism-based; design: dose 1000 mg/kg, route oral; settings: in vivo
# Mus musculus [32] = experiment: Toxicity in Swiss albino mouse assessed as change in ALKP level at 300 mg/kg, po (reference value: 218.67 +/- 12.43 U/L); format: organism-based; design: dose 300 mg/kg, route oral; settings: in vivo
# Mus musculus [33] = experiment: Toxicity in Swiss albino mouse assessed as change in total haemoglobin level at 5 mg/kg, po (reference value: 11.39 +/- 0.84 g/dL); format: organism-based; design: dose 5 mg/kg, route oral; settings: in vivo
# MDA-MB-231 [34] = experiment: Cell cycle arrest in human MDA-MB-231 cells at 5 to 30 uM after 24 hrs by propidium iodide staining-based FACS analysis; format: functional
# Procedure, shortened: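 MDA-MB-231 grown in DMEM with 10% FBS at 37 °C, 5% CO2; 24 h treatment, then cold-PBS wash, 2 × 10⁶ cells/ml, absolute-ethanol fixation, RNase A, propidium iodide 50 µg/mL for 30 min at room temperature; flow cytometric DNA content, sub-diploid fraction scored.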
# Mus musculus [35] = experiment: Toxicity in Swiss albino mouse assessed as absolute heart weight at 5 to 1000 mg/kg, po relative to control; format: organism-based; design: dose 5-1000 mg/kg, route oral; settings: in vivo
# Mus musculus [36] = experiment: Toxicity in Swiss albino mouse assessed as absolute liver weight at 5 to 1000 mg/kg, po relative to control; format: organism-based; design: dose 5-1000 mg/kg, route oral; settings: in vivo
structure (smiles),measurement,setting,value
CCOC(=O)/C=C/c1ccc(O)c(/C(=C/c2ccc(O)cc2)C(=O)OCC)c1,Activity,Mus musculus [1],2.76 g/dL
same,Activity,Mus musculus [2],14.6 ×10³ /mm3
same,IC50,MCF7 [3],9.29 µM
same,Activity,MCF7 [4],Dose-dependent effect
same,Activity,Mus musculus [5],Non-toxic
same,Activity,Mus musculus [6],0.92 mg/mL
same,Activity,MCF7 [7],Active
same,Activity,Mus musculus [8],25 g
same,Activity,Mus musculus [9],Non-toxic
same,Activity,Mus musculus [10],Non-toxic
same,Activity,MCF7 [11],Active
same,Activity,Mus musculus [12],58.62 mg/dL
same,Activity,Mus musculus [13],Non-toxic
same,Activity,Mus musculus [14],Non-toxic
same,Activity,Mus musculus [15],Non-toxic
same,Activity,Mus musculus [16],Non-toxic
same,Activity,Mus musculus [17],24.83 g
same,Activity,Mus musculus [18],15.56 U/L
same,IC50,MDA-MB-231 [19],6.47 µM
same,Activity,Mus musculus [20],Non-toxic
same,IC50,MCF7 [21],12 µM
same,IC50,MDA-MB-231 [22],15 µM
same,Activity,MCF7 [23],inactive
same,Activity,Mus musculus [24],Non-toxic
same,Activity,MCF7 [25],Active
same,Activity,Mus musculus [26],1.87 mg/dL
same,Activity,Mus musculus [27],37.95 U/L
same,Activity,Mus musculus [28],Non-toxic
same,Activity,Mus musculus [29],34.34 U/L
same,Activity,Mus musculus [30],3.17 g/dL
same,Activity,Mus musculus [31],5.15 million/mm3
same,Activity,Mus musculus [32],217.42 U/L
same,Activity,Mus musculus [33],12.35 g/dL
same,Activity,MDA-MB-231 [34],inactive
same,Activity,Mus musculus [35],Non-toxic
same,Activity,Mus musculus [36],Non-toxic
